# Sampled rows, rich in hits. Any-hit rate of the full collection: about 1.1%.
# Avidin fluor = compound fluoresces at 488/530 nm on avidin beads; fluorescence (KMESF) at 10 µM; compound fluorescence 488/530 nm, flow cytometry; active compounds read high; actives 0.38% (n = 220,000); AID 1775; in the data active means fluorescence above about 47
# Pemphigus Ab inh = inhibitors of pemphigus antibody binding to human desmoglein-3; P32926; DSG3-coupled beads, scFv-anti-DSG3-GFP binding, flow cytometry; active compounds read low; binding (percent of control), % at 10 µM; actives 0.48% (n = 310,000);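 active means binding more than 3 SD below its plate's average and above zero; inconclusive means below that plate limit but binding exactly zero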;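 further: hits lower antibody fragment binding to DSG3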
# Arrestin-AP2 inh = blocks beta-arrestin peptide binding to AP2 adaptin | FITC-arrestin peptide / GST-AP2 beads, flow cytometry; AP2 beta2 appendage carries R879A mutation | inhibition, % at 10 µM | actives 0.31% (n = 340,000) | AID 504490;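 active means inhibition above a set limit, near 3 SD of compounds lacking own fluorescence, cut at about 54% in these data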;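 further: plate controls were DMSO wells for no effect and 5 µM unlabelled arrestin peptide for full effect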
#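 test system = AP2 appendage R879A on GSH beads | buffer or medium = PBS plus Tween 20 (0.05%) and BSA (0.1%) | incubation = 12 min plus 1 h, RT | detection = bead flow cytometry, FITC channel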
# GSH fluor = GSH bead compound fluorescence profile; GSH beads flow cytometry, compound fluorescence 488/530 nm; active compounds read high; AID 1776; actives 0.25% (n = 190,000); fluorescence (KMESF) at 10 µM; in the data active means fluorescence above about 89;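 further: glutathione beads carrying GST-tagged Bcl family fusion proteins plus one bare bead set; values are compound well signal with DMSO vehicle wells as background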
# Arr-AP2 CP1 = inhibitors of human beta-arrestin and AP2 interaction; actives 2% (n = 1,300); inhibition, % at 10 µM; shares compounds with Arrestin-AP2 inh; GST-AP2 beads, FITC arrestin peptide binding, flow cytometry; GST-fused beta2-adaptin appendage, R879A mutant;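 active means inhibition above a set limit, roughly 3 SD of non-fluorescent compound noise, cut at about 38% in these data; inactive means inhibition at or below that limit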;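 further: loss of bead fluorescence from 50 nM FITC arrestin peptide bound to appendage; 0% = negative control wells and 100% = excess unlabelled arrestin peptide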
# Target sequence (P63010 whole entry, looked up, the tested form may be a part, one chain of several): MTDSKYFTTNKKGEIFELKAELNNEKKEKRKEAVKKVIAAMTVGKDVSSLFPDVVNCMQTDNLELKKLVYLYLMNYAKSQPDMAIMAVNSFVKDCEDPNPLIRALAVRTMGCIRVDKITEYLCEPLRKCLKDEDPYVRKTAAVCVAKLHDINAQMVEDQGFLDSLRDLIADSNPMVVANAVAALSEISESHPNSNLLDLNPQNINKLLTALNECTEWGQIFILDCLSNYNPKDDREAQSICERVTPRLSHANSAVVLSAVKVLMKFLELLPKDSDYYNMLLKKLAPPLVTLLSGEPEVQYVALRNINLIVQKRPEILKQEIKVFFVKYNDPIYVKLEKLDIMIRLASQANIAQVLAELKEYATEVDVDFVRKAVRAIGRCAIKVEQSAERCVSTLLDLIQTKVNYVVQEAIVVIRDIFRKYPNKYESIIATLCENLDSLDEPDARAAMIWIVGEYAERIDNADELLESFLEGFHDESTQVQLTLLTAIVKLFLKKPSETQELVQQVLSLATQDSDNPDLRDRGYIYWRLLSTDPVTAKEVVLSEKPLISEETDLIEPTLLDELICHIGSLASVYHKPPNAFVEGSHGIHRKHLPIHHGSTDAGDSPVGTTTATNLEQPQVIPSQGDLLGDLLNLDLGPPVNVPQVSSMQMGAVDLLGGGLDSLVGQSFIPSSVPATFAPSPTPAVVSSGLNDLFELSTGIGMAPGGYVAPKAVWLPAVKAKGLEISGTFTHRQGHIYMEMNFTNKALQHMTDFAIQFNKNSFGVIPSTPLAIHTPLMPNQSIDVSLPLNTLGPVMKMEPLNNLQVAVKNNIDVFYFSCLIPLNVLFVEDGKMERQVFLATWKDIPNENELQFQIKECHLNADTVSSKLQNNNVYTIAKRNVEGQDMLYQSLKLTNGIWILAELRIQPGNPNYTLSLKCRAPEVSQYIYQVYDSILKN
# GST GSH counter = GST-GSH bead binding interference, counter-screen | GST-fluorescein binding to GSH beads, fluorescence | inhibition, % at 10 µM | shares compounds with Arrestin-AP2 inh | actives 2% (n = 1,300);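 active means inhibition above 50%, about 3 SD of the inhibition seen with non-fluorescent compounds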;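 further: fluorescein maleimide labelled GST captured on 4 micron glutathione beads; higher means more loss of bead fluorescence from quenching or blocked binding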
# Active calls of the source: *; ? = inconclusive; nt = no result shown.
SMILES,Avidin fluor,Pemphigus Ab inh,Arrestin-AP2 inh,GSH fluor,Arr-AP2 CP1,GST GSH counter
O=C(O)c1cccc(S(=O)(=O)NCCc2ccccc2)c1,9,94,5,21,nt,nt
CCOC(=O)C1=C(COC(=O)/C=C/c2ccccc2F)NC(=O)NC1C (stereo not given),nt,119,27,nt,nt,nt
CCOc1ccc(OCCCC(=O)N2CCN(S(=O)(=O)c3ccccc3C#N)CC2)cc1,nt,101,57*,nt,-14,0
Cc1ccc(NC(=O)Cn2ncn3c(cc4ccccc43)c2=O)cc1F,nt,100,66*,nt,0,-4
COc1cccc(NC(=O)Nc2cnccn2)c1,6,85,3,12,3,-12
COc1ccc(-n2ncc(C(C)NS(=O)(=O)c3cc(C)sc3C)c2C)cc1 (stereo not given),nt,106,nt,nt,nt,nt
COC(=O)CSc1nnc2cc(C)c3ccccc3n12,9,94,29,nt,nt,nt
COC(=O)c1cccc(Cn2c(Cl)c(/C=N/NC(=O)c3ccco3)sc2=O)c1,nt,104,57*,nt,-8,7
CCOc1cc(C(=O)Nc2cc3c(cc2N2CCOCC2)n(C)c(=O)n3C)cc(OCC)c1OCC,nt,100,-7,nt,-4,-7
COc1ccc(NC(=O)COc2coc(CN3CCc4ccccc4C3)cc2=O)cc1,nt,98,-17,nt,nt,nt
CCN1C(c2ccccc2)=C(c2ccccc2)S/C1=C\C=C1/SC(=S)N(C)C1=O,nt,117,75*,nt,18,43
COc1cccc(CNC(=O)c2ccncc2)c1,nt,nt,68*,nt,-5,-2
CCOC(=O)c1sc2nc(C)cc(C)c2c1N,9,110,0,12,nt,nt
CCC(NC(=O)CCc1ccccc1)c1ccccc1 (stereo not given),9,106,61*,18,-1,-2
CCN(CC)c1ccc(/C=N/NC(=O)Cc2cccs2)c(O)c1,4,103,61*,8,2,-4
COc1ccccc1NCCC(=O)OCC(=O)NCc1ccco1,5,105,75*,9,-9,-4
CCCCNC(=O)Cn1nc([N+](=O)[O-])c([N+](=O)[O-])c1C,8,98,69*,19,18,-5
CC(=O)NC(Cc1ccccc1)C(=O)O (stereo not given),21,102,-3,17,nt,nt
CCCN(Cc1nnc(-c2ccccc2Cl)o1)C(=O)c1cc(S(=O)(=O)N2CCOCC2)ccc1F,nt,103,-3,nt,nt,nt
COc1cccc(-c2nnc(SC(C(=O)c3c[nH]c4ccccc34)c3ccccc3)n2C)c1 (stereo not given),13,105,98*,6,11,6
COCCn1c(C)nnc1SCC(=O)NNC(=O)c1ccc(Br)cc1,nt,111,8,nt,nt,nt
CNc1ccc(C(=O)OCC(=O)NCc2ccc3c(c2)OCO3)cc1[N+](=O)[O-],nt,nt,96*,nt,-3,1
Cc1ccc(NC(=O)c2cccc(S(=O)(=O)N3CCN(c4ccc(F)cc4)CC3)c2)nc1,nt,101,23,nt,nt,nt
Cc1ccccc1CNC(=O)C1CCC(=O)N(Cc2cccc(F)c2)C1 (stereo not given),nt,nt,4,nt,-1,-2
CC(=O)c1c(C)[nH]c(C(=O)OCC(=O)Nc2ccc3c(c2)OCCO3)c1C,nt,114,-4,nt,nt,nt
SMILES,Avidin fluor,Pemphigus Ab inh,Arrestin-AP2 inh,GSH fluor,Arr-AP2 CP1,GST GSH counter
COc1ccc(S(=O)(=O)N2CCN(C)CC2)cc1NC(=O)c1ccccc1C,nt,104,26,nt,-1,-4
O=CN1CCN(C(C(=O)NC2CCCC2)c2cc3c(cc2[N+](=O)[O-])OCO3)CC1 (stereo not given),10,118,60*,16,14,8
O=C(CCSc1ccc(Cl)cc1)N1CCN(S(=O)(=O)c2ccccc2)CC1,nt,nt,-5,nt,nt,nt
COc1ccc(Br)cc1C(=O)Nc1nnn(C)n1,37,102,-6,17,nt,nt
Cc1cccc(NC(=O)Nc2cnccn2)c1,11,100,18,16,5,-5
CCN(CC)S(=O)(=O)c1ccc(S(=O)(=O)N(Cc2ccccn2)Cc2ccco2)cc1,9,103,5,8,nt,nt
CCOc1ccc(-c2c(C(=O)N/N=C/c3cccs3)nnn2-c2nonc2N)cc1,nt,?,61*,nt,4,-5
COc1ccc2c(c1)S/C(=C\C(=O)c1ccncc1)N2C,4,98,91*,14,5,-2
CCN(CC)C(=O)C1CCN(S(=O)(=O)c2ccc3c(c2)CCCN3C(=O)C2CCC2)CC1,nt,nt,4,nt,nt,nt
O=C(NCC1CCCO1)c1ccc(-c2ccccc2Cl)o1 (stereo not given),nt,103,62*,nt,1,-7
Cc1c(C(=O)Nc2ccc(C(=O)O)cc2)cnn1C,10,111,58*,25,-6,-1
COc1ccc(NC(=O)c2ccc(=O)[nH]c2)cc1S(=O)(=O)N1CCOCC1,nt,105,39,nt,3,-6
NC(=O)C1CCCN(C(=O)CCCNC(=O)c2ccc(Cl)cc2)C1 (stereo not given),nt,109,3,nt,nt,nt
O=C(CSc1cccc[n+]1[O-])NC(=O)c1ccc(OC(F)F)cc1,12,114,54*,14,-9,-2
CC[C@]12C(=O)N(C)C[C@H]([C@@H]3C(=O)N(Cc4ccccc4)C(=O)[C@@H]31)N2C(=O)c1ccccc1,nt,108,12,nt,nt,nt
C=CCN1C(=O)c2ccc(C(=O)N3CCN(S(=O)(=O)c4cccc(F)c4)CC3)cc2C1=O,nt,100,66*,nt,5,-10
Cc1ccccc1S(=O)(=O)NC(=NCc1ccc(F)cc1)c1ccccc1,nt,91,-5,nt,nt,nt
COc1cc2c(cc1NC(=O)CN(C)Cc1cccc(OC)c1OC)oc1ccccc12,1,94,-7,6,-2,1
Cc1ccccc1CCNC(=O)C1CCC(=O)N(CCc2cccc(F)c2)C1 (stereo not given),nt,106,8,nt,-9,-4
CCn1ncc(Br)c1C(=O)NC1CCCCCCC1,nt,98,60*,nt,-3,-8
COc1ccc(CCC(=O)Nc2ccc3c(c2)OCO3)cc1,nt,96,-11,nt,nt,nt
N#CC(=C=[N-])c1nc2ccccc2nc1-[n+]1cccc(NC(=O)c2ccccc2)c1,6,102,-6,nt,nt,nt
CCOc1ncccc1C(=O)Nc1cc(S(=O)(=O)N2CCCCC2)ccc1C,nt,94,4,nt,7,6
Cn1c(SCC(=O)Nc2ccc(Cl)cc2F)nnc1-c1ccco1,nt,nt,-2,nt,nt,nt
COc1cc(/C=C2/C(=O)N=C(N)N2C)cc(OC)c1OC,15,102,84*,8,11,4

# Bioassay records from PubChem BioAssay.
